Measured values of several laboratories.
Compare with care: the assays were run in different laboratories.
Target: Death-associated protein kinase 3 (DAPK3, Homo sapiens, UniProt O43293)

For `CN(CCCC(F)(F)F)c1nccc(-c2cnn3ncccc23)n1`, the remaining binding was 90% (binding; 1 µM).
`c1cncc(-c2cccc(Nc3nccc(NC4CCCCC4)n3)c2)c1` gave a remaining binding of 85% (binding, competition with immobilised ligand; 10 µM).
`O=C1NC(c2ccccn2)Sc2ccccc21` (stereo not shown) gave a remaining binding of 0% (cell-free assay, competition with immobilised ligand; 1 µM).
`CC1CCCN1c1nccc(-c2cnn3ncccc23)n1` (stereo not shown) gave a remaining binding of 89% (binding; 1 µM).
With `FC(F)(F)Oc1cccc(-c2cnc3ccc(-c4ccncc4)nn23)c1` the remaining binding was 67% (cell-free assay, competition with immobilised ligand; 5 µM).
`CNC(=O)[C@@H]1CC[C@@H](n2c(-c3ccc4cnccc4c3)nc3ccc(C(=O)NCc4cccc(C(N)=O)c4)cc32)C1` has a remaining binding of 100% (binding, competition with immobilised ligand; 1 µM).
`CCCCN(CCCC)C(=O)CN1C[C@@H](c2cc(OC)c3c(c2)OCO3)[C@H](C(=O)O)[C@H]1CC(C)(C)CCC` has a remaining binding of 100% (cell-free assay, competition with immobilised ligand; 1 µM).
For `O=C(NCCCN1CCOCC1)c1ccc(Nc2nccc(-c3cc4ccccc4s3)n2)cc1`, the remaining binding was 9.7% (binding, competition with immobilised ligand; 1 µM).
With `CN(C)c1ncnc(-c2ccc3nc(Nc4cc(CN5CCN(C(=O)CC(F)(F)F)CC5)ccn4)[nH]c3c2)c1Cl` the remaining binding was 99% (cell-free assay, competition with immobilised ligand; 1 µM).
`Cc1cnn2ncc(-c3ccnc(N(C)C)n3)c2c1` gave a remaining binding of 84% (binding; 1 µM).
With `CNC(=O)Nc1ccc2c(c1)[C@@]1(CC2)OC(=O)N(CC(=O)N(Cc2ccc(F)cc2)[C@@H](C)C(F)(F)F)C1=O` the remaining binding was 100% (cell-free assay, competition with immobilised ligand; 1 µM).
For `COc1ncc2cc3ccccc3nc2c1C#N`, the remaining binding was 98% (cell-free assay, competition with immobilised ligand; 5 µM).
`CC(=O)Nc1c(C(C)=O)c(=O)n(C)c2nc(-c3ccc(Cl)cc3Cl)c(-c3ccc(Cl)cc3)cc12` gave a remaining binding of 100% (cell-free assay, competition with immobilised ligand; 1 µM).
`O=C(NCC1CCOCC1)c1n[nH]cc1NC(=O)c1c(F)cccc1F` gave a remaining binding of 94% (binding, competition with immobilised ligand; 1 µM).
`N[C@@H]1CCN(c2nccc(-c3cnn4ncccc34)n2)C1` has a remaining binding of 99% (binding; 1 µM).
`O=C(c1ccc(Nc2nccc(-c3cc4ccccc4s3)n2)cc1)N1CCC(N2CCCC2)CC1` gave a remaining binding of 11% (binding, competition with immobilised ligand; 1 µM).
With `C[C@@H]1CCN(c2nccc(-c3cnn4ncccc34)n2)C1` the remaining binding was 69% (binding; 1 µM).
With `Cc1cnc(Nc2ccc(C(=O)N3CCC(N4CCCC4)CC3)cc2)nc1-c1cc2ccccc2s1` the remaining binding was 3.4% (binding, competition with immobilised ligand; 1 µM).
`CN(C)c1nccc(-c2cnc3ncccn23)n1` has a remaining binding of 91% (binding; 1 µM).
The remaining binding of `CS(=O)(=O)c1cc(C2(NC(=O)c3cncc4c3cnn4-c3ccc(F)cc3)CC2)ccn1` is reported as 98% (cell-free assay, competition with immobilised ligand; 1 µM).
`CN(C)c1nccc(-c2cnn3ncccc23)n1` has a remaining binding of 91% (binding; 1 µM).
`Nc1c(C(=O)NCc2ccc(C(=O)NCCCC3CCCCC3)cc2)cnn1-c1ccccc1` gave a remaining binding of 100% (cell-free assay, competition with immobilised ligand; 0.1 µM).
